This note sets out measurements from ChEMBL document CHEMBL4041486, “Vobasinyl-Iboga Alkaloids from Tabernaemontana elegans: Cell Cycle Arrest and Apoptosis-Inducing Activity in HCT116 Colon Cancer Cells” (J Nat Prod, 2016).

The test system of assay [1] is HCT-116. As to the kind of experiment: Cell cycle arrest in human HCT116 cells assessed as accumulation at S phase at antiproliferative IC50 after 24 hrs by propidium iodide staining based flow cytometry (reference value: 38.8%). Format: functional.
The test system of assay [2] is HCT-116. Put plainly: Growth inhibition of human HCT116 cells after 72 hrs by MTS assay. The assay is classed as functional, cell-based. The note with it: HCT-116, 72 h. Summed up:
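HCT116 grown in McCoy's 5A, 10% FBS, 37 °C, 5% CO2; 5000 cells/well; compound in DMSO added 24 h after plating, 72 h exposure. Viability by MTS/PMS reduction to formazan, absorbance 490 nm. IC50 with 95% CI by curve fit; at least three independent experiments.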

In another assay the test system is HepG2. As to the kind of experiment: Growth inhibition of human HepG2 cells after 72 hrs by MTS assay. Format: functional, cell-based. The note with it: HepG2, 72 h. Summed up: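 HepG2 grown in DMEM with 10% FBS and 1% nonessential amino acids; 5000 cells/well; medium replaced with DMSO-dissolved compound 24 h post-seeding, 72 h exposure. MTS formazan absorbance read at 490 nm. IC50 derived with 95% CI; at least three independent experiments.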
In general terms: Tetrazolium dyes change colour on reduction, which living cells bring about.

Assay [3] deals with HCT-116. As to the kind of experiment: Cell cycle arrest in human HCT116 cells assessed as accumulation at G1 phase at 2 times antiproliferative IC50 after 24 hrs by propidium iodide staining based flow cytometry (reference value: 31%). Format: functional. A general note: A flow cytometer gives signals particle by particle.
Assay [4] concerns HCT-116. As to the kind of experiment: Cell cycle arrest in human HCT116 cells assessed as accumulation at G1 phase at antiproliferative IC50 after 24 hrs by propidium iodide staining based flow cytometry (reference value: 31%). Format: functional.
The subject of assay [5] is HCT-116. As to the kind of experiment: Cell cycle arrest in human HCT116 cells assessed as accumulation at G2/M phase at 2 times antiproliferative IC50 after 24 hrs by propidium iodide staining based flow cytometry (reference value: 30.2%). Format: functional.
The test system of assay [6] is HCT-116. As to the kind of experiment: Cytotoxicity against human HCT116 cells assessed as cell death at antiproliferative IC50 after 72 hrs by LDH release assay relative to control. The assay is classed as functional. Summed up:
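HCT116 cells grown in McCoy's 5A with 10% FBS at 37 °C, 5% CO2, and treated 24 h after plating for 72 h with compound or DMSO vehicle. Supernatants were spun at 250g for 2 min, and attached cells were lysed. LDH reagent was added for 15 min at room temperature in the dark, and absorbance was read at 490/620 nm. Release = supernatant/(supernatant + lysate) LDH, fold over DMSO; mean ± SEM, ≥3 experiments.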
For orientation: LDH leaks from cells whose membrane has failed.

Assay [7] relates to HCT-116. Put plainly: Cell cycle arrest in human HCT116 cells assessed as accumulation at S phase at 2 times antiproliferative IC50 after 24 hrs by propidium iodide staining based flow cytometry (reference value: 38.8%). The assay is classed as functional.
In assay [8] the test system is HCT-116. Put plainly: Cell cycle arrest in human HCT116 cells assessed as accumulation at G2/M phase at antiproliferative IC50 after 24 hrs by propidium iodide staining based flow cytometry (reference value: 30.2%). The assay is classed as functional.
For assay [9], the system named is HCT-116. As to the kind of experiment: Induction of apoptosis in human HCT116 cells assessed as apoptotic nuclei at 2 times antiproliferative IC50 after 24 hrs by Hoechst 33258 staining based fluorescence microscopic method (reference value: <2%). Format: functional. The method in brief:
(§1)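 HCT116 seeded 150 000 cells per 35 mm dish; treated 24 h, fixed in 4% paraformaldehyde in PBS pH 7.4, 10 min 25 °C, stained Hoechst 33258 5 μg/mL, 5 min. Fluorescence microscopy; condensed or fragmented chromatin scored apoptotic; three random fields of about 100 nuclei per sample; percent apoptotic nuclei, mean ± SEM, ≥3 experiments.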

Assay [10] has as its system HCT-116. Put plainly: Induction of apoptosis in human HCT116 cells assessed as apoptotic nuclei at antiproliferative IC50 after 24 hrs by Hoechst 33258 staining based fluorescence microscopic method (reference value: <2%). Format: functional. Summed up:
as §1

Assay [11] has as its system HCT-116. As to the kind of experiment: Induction of apoptosis in human HCT116 cells assessed as caspase-3/7 activation at antiproliferative IC50 after 24 hrs by Caspase-Glo assay relative to DMSO control. The assay is classed as functional. The method in brief:
(§2)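 HCT116 at 5000 cells/well exposed 24 h. Caspase-Glo 3/7 reagent (DEVD-aminoluciferin substrate) 75 μL/well, 30 min room temperature for lysis and signal build-up; luminescence read. Activity expressed as fold of the reference treatment (DMSO vehicle or 5-FU); mean ± SEM, at least three experiments.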

In assay [12] the test system is HCT-116. Put plainly: Induction of apoptosis in human HCT116 cells assessed as caspase-3/7 activation at antiproliferative IC50 after 24 hrs by Caspase-Glo assay relative to 5-fluorouracil. Format: functional. The method in brief:
as §2

For `O=c1[nH]cc(F)c(=O)[nH]1` [FLUOROURACIL], the Activity stood at 78.7% with HCT-116 [1]; 39.8% with HCT-116 [3]; 21.3% with HCT-116 [4]; 4.48% in the assay on HCT-116 [5]; 55.7% with HCT-116 [7]; 0% in the assay with HCT-116 [8]. Further, the figures for the IC50 in the assay with HCT-116 [2] and in the assay on HepG2 were 2.5 µM and over 10 µM, respectively. For the same compound, the “fold change (FC)” value in the assay with HCT-116 [6] is 2.2 - 2.5.
On to `CC[C@H]1CN(C)[C@H]2Cc3c([nH]c4ccccc34)[C@H](c3cc4c5c([nH]c4cc3OC)C3(C(=O)OC)C[C@@H]4C[C@H](CC)[C@@H]3N(CC5)C4)C[C@@H]1C2C(=O)OC` (stereo partly drawn), for which the Activity in the assay with HCT-116 [1] was 21.9%; with HCT-116 [9], 40%; in the assay with HCT-116 [10], 31%; in the assay on HCT-116 [3], 27.7%; in the assay with HCT-116 [4], 2.39%; in the assay with HCT-116 [5], 43.8 - 47%. Moreover, the Activity was 28.5% with HCT-116 [7] and 75.7 - 77% in the assay on HCT-116 [8]. Moreover, the IC50 in the assay with HCT-116 [2] is 8.5 µM; with HepG2, over 10 µM. The “fold change (FC)” value is listed as 2.5 - 2.8 in the assay on HCT-116 [6], 1.6 - 5.2 in the assay with HCT-116 [11] and 1.5 - 3.7 in the assay on HCT-116 [12].
Turning to `CC[C@@H]1CN(C)[C@H]2Cc3c([nH]c4ccccc34)[C@H](c3c(OC)ccc4c5c([nH]c34)C3(C(=O)OC)C[C@@H]4C[C@H](CC)[C@@H]3N(CC5)C4)C[C@@H]1C2C(=O)OC` (stereo partly drawn), the IC50 with HCT-116 [2] and in the assay on HepG2 was over 10 µM throughout.
For `CC[C@H]1CN(C)[C@H]2Cc3c([nH]c4ccccc34)[C@H](c3c(OC)ccc4c5c([nH]c34)C3(C(=O)OC)C[C@@H]4C[C@H]([C@H](C)O)[C@@H]3N(CC5)C4)C[C@@H]1C2C(=O)OC` (stereo partly drawn), the Activity with HCT-116 [1] is 39.3%; in the assay on HCT-116 [9], 13%; with HCT-116 [10], 11%; in the assay on HCT-116 [3] it was 55 - 65%; in the assay on HCT-116 [4], 42.3 - 49%; in the assay on HCT-116 [5], 15.7%. In addition, the Activity in the assay with HCT-116 [7] worked out at 19.3%; in the assay with HCT-116 [8] it was 18.5%. Further, the IC50 with HCT-116 [2] was 8.4 µM; in the assay on HepG2 it was over 10 µM. Also, the “fold change (FC)” value in the assay on HCT-116 [6] is on record as 2.5 - 2.8; with HCT-116 [11], 1.6 - 5.2; in the assay with HCT-116 [12], 1.5 - 3.7.
`CC[C@H]1CN(C)[C@H]2Cc3c([nH]c4ccccc34)[C@H](c3cc4c5c([nH]c4cc3OC)C3(C(=O)OC)CC4C[C@H](CC)[C@@H]3N(CC5)C4=O)C[C@@H]1C2C(=O)OC` (stereo partly drawn): the Activity is recorded as 39.4% in the assay with HCT-116 [1]; 37% in the assay on HCT-116 [9]; 16% in the assay on HCT-116 [10]; 32% in the assay with HCT-116 [3]; 34.4% with HCT-116 [4]; 44 - 50.5% in the assay with HCT-116 [5]. The Activity with HCT-116 [7] is recorded as 17.5%; in the assay on HCT-116 [8], 26.2 - 32%. Moreover, the figures for the IC50 in the assay on HCT-116 [2] and with HepG2 were 8.8 µM and over 10 µM, respectively. Further, the “fold change (FC)” value in the assay with HCT-116 [6] was 2.5 - 2.8; in the assay on HCT-116 [11], 1.6 - 5.2; in the assay on HCT-116 [12], 1.5 - 3.7.
On to `CC[C@H]1CN(C)[C@H]2Cc3c([nH]c4ccccc34)[C@H](c3c(OC)ccc4c5c([nH]c34)C3(C(=O)OC)CC4C[C@H](CC)[C@@H]3N(CC5)C4=O)C[C@@H]1C2C(=O)OC` (stereo partly drawn), for which the Activity in the assay with HCT-116 [1] was 36.5%; with HCT-116 [9], 25%; in the assay with HCT-116 [10] it was 16%; with HCT-116 [3], 62 - 67.2%; in the assay on HCT-116 [4] it was 41.7 - 46%; in the assay with HCT-116 [5], 16.9%. Besides, the values for the Activity in the assay with HCT-116 [7] and with HCT-116 [8] were 15.9% and 21.8%, respectively. For the same compound, the IC50 in the assay with HCT-116 [2] and with HepG2 was over 10 µM in each case. In addition, the “fold change (FC)” value in the assay with HCT-116 [6] was 2.5 - 2.8; in the assay with HCT-116 [11] it was 1.6 - 5.2; in the assay on HCT-116 [12], 1.5 - 3.7.

For orientation: IC50 means the point on the concentration scale where inhibition reaches its midpoint.
